Converted amounts (≈) assume the structure as drawn.
What was measured:
[1] = test system: S. oralis ATCC 9811; experiment: MIC by microdilution; type: cell-based; settings: Streptococcus oralis, ATCC9811
Method in brief: (§1)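 Streptococcal MICs came from CLSI broth microdilution in cation-adjusted Mueller Hinton II broth with 5% lysed horse blood. Final inoculum 5 × 10⁵ CFU/mL, incubation at 35 °C, read after 16–20 or 20–24 h depending on species. MIC was the lowest concentration without visible growth, determined in triplicate.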

[2] = biological target: purified recombinant PBP2a (Staphylococcus aureus, UniProt P07944); experiment: Continuous spectrophotometric PBP2a inhibition assay with nitrocefin; type: biochemical, MRSA
[3] = test system: DNA synthesis (replication) of S. aureus; experiment: Macromolecular synthesis assay, [methyl-3H]-thymidine incorporation; type: cell-based, Staphylococcus aureus; settings: S. aureus ATCC 29213, logarithmic phase; 0.25 and 0.5 μg/mL
Method in brief: (§2)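 Mid-exponential S. aureus ATCC 29213 in brain heart infusion was labelled with 1 μCi/mL ³H-precursor for 10 min at 37 °C before test compound addition (0.25, 0.5 μg/mL). Controls: ciprofloxacin (thymidine), rifampicin (uridine), tetracycline (leucine), fosfomycin (alanine). Samples every 20 min up to 2 h, precipitated in 20% cold TCA, filtered, scintillation-counted. Triplicates, repeated at least twice; % inhibition versus control.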

[4] = test system: E. faecium NCTC 7171; experiment: MIC by microdilution; type: cell-based; settings: Enterococcus faecium, NCTC7171
Method in brief: (§3)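 CLSI broth microdilution in cation-adjusted Mueller Hinton II broth, final inoculum 5 × 10⁵ CFU/mL. Plates incubated at 35 °C and read after 16–20 or 20–24 h depending on species. MIC taken as the lowest concentration with no visible growth. All determinations in triplicate.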

[5] = test system: RNA synthesis (transcription) of S. aureus; experiment: Macromolecular synthesis assay, [5-3H]-uridine incorporation; type: cell-based, Staphylococcus aureus; settings: S. aureus ATCC 29213, logarithmic phase; 0.25 and 0.5 μg/mL
Method in brief: as §2

[6] = test system: S. epidermis ATCC 35547; experiment: MIC by microdilution; type: cell-based
Method in brief: as §3

[7] = test system: E. faecium 106 (Van R); experiment: MIC by microdilution; type: cell-based; settings: Enterococcus faecium
Method in brief: as §3

[8] = test system: S. aureus VRS2; experiment: MIC by microdilution; type: cell-based; settings: Staphylococcus aureus, MRSA
Method in brief: (§4)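 S. aureus was tested by CLSI broth microdilution in cation-adjusted Mueller Hinton II broth, final inoculum 5 × 10⁵ CFU/mL, 35 °C, read after 16–20 or 20–24 h; oxacillin was tested with 2% NaCl. MIC was the lowest concentration without visible growth, in triplicate. For ATCC 29213, inocula of 5 × 10⁶ and 5 × 10⁷ CFU/mL were also tested.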

[9] = test system: T7 polymerase transcription of the dacB gene encoding E. coli PBP4; experiment: In vitro transcription assay; type: biochemical; settings: 0.5, 5, 50 and 160 μg/mL, 2 h at 37 °C
Method in brief: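 Template was pET24a carrying E. coli K12 dacB without the 90-bp signal-peptide region, linearized with XhoI, 2 μL at 0.5 μg/μL per reaction. Run with a T7 transcription kit, test compound or negative control, then iced. DNaseI (37 °C, 15 min) and EDTA with 65 °C for 10 min followed. Transcripts diluted 30-fold and run on a 1% denaturing formaldehyde gel in MOPS pH 7.0.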

[10] = test system: protein synthesis (translation) of S. aureus; experiment: Macromolecular synthesis assay, L-[4,5-3H]-leucine incorporation; type: cell-based, Staphylococcus aureus; settings: S. aureus ATCC 29213, logarithmic phase; 0.25 and 0.5 μg/mL
Method in brief: as §2

[11] = test system: S. aureus ATCC 29213; experiment: MIC by microdilution; type: cell-based; settings: Staphylococcus aureus, ATCC29213
Method in brief: as §4

[12] = test system: S. aureus ATCC 27660; experiment: MIC by microdilution; type: cell-based; settings: Staphylococcus aureus, ATCC27660
Method in brief: as §4

[13] = test system: S. hemolyticus ATCC 29970; experiment: MIC by microdilution; type: cell-based; settings: Streptococcus pyogenes, ATCC29970
[14] = test system: peptidoglycan synthesis of S. aureus; experiment: Macromolecular synthesis assay, D-[2,3-3H]-alanine incorporation; type: cell-based, Staphylococcus aureus; settings: S. aureus ATCC 29213, logarithmic phase; 0.25 and 0.5 μg/mL
Method in brief: as §2

[15] = test system: S. aureus NRS100 (COL); experiment: MIC by microdilution; type: cell-based; settings: Staphylococcus aureus
Method in brief: as §4

[16] = test system: S. pyogenes ATCC 49399; experiment: MIC by microdilution; type: cell-based; settings: Streptococcus pyogenes, ATCC49399
Method in brief: as §1

[17] = test system: S. aureus NRS119; experiment: MIC by microdilution; type: cell-based; settings: Staphylococcus aureus
Method in brief: as §4

[18] = Hemolysis assay; type: cell-based, horse; settings: horse, washed red blood cells from horse whole blood
[19] = test system: S. aureus ATCC 27660 (MRSA); experiment: Mouse peritonitis infection model; type: in vivo, Staphylococcus aureus; settings: mice, antibiotic 3 vs 4
Method in brief: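 Female ICR mice (6–8 weeks, 17–20 g) were infected intraperitoneally with 0.5 mL MRSA ATCC 27660 at 5 × 10⁷ CFU/mL in 5% mucin. The inoculum was grown in brain heart infusion and adjusted to OD540 0.5. A single oral gavage dose was given 1 h post-infection (n = 6/group), with linezolid 10 mg/kg as positive control. Survival was monitored over 2 days.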

[20] = test system: E. faecium 119–39A (Van S); experiment: MIC by microdilution; type: cell-based; settings: Enterococcus faecium
Method in brief: as §3

[21] = test system: S. aureus NRS120; experiment: MIC by microdilution; type: cell-based; settings: Staphylococcus aureus
Method in brief: as §4

[22] = test system: E. coli S30 extract coupled transcription and translation system; experiment: In vitro transcription/translation assay; type: biochemical; settings: concentrations of up to 160 μg/mL (80-fold above the MIC)
Method in brief: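 The coupled system used the E. coli S30 extract (circular DNA) with a pUC19 lacZ template. Test compound was added at 0.5, 5, 50 and 160 μg/mL alongside a negative control. Reactions ran 2 h at 37 °C and were stopped on ice for 5 min. β-Galactosidase was quantified by o-nitrophenyl-β-D-galactoside hydrolysis, read at 420 nm against a standard curve.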

[23] = test system: S. aureus VRS1; experiment: MIC by microdilution; type: cell-based; settings: Staphylococcus aureus, MRSA
Method in brief: as §4

[24] = Pharmacokinetics in mice; type: in vivo; settings: for volume of distribution (in words): single 50 mg/kg iv
Method in brief: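 Female ICR mice received a single 50 mg/kg dose, either iv in 10% DMSO/25% Tween-80/65% water or po by gavage (n = 3 per time point). Terminal blood was taken at 2 min–24 h after iv and 0.5–48 h after po, then centrifuged for plasma. Plasma was precipitated with acetonitrile containing internal standard and analysed by C18 UPLC-ESI(+)-MRM against calibration curves in blank mouse plasma.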

[25] = test system: E. faecalis ATCC 29212; experiment: MIC by microdilution; type: cell-based; settings: Enterococcus faecalis, ATCC29212
Method in brief: as §3

[26] = test system: E. faecalis 201 (Van S); experiment: MIC by microdilution; type: cell-based; settings: Enterococcus faecalis
Method in brief: as §3

[27] = test system: E. faecium; experiment: Initial antibacterial screen of in silico hits; type: cell-based, Enterococcus faecium; settings: initial screening of in silico hits
[28] = test system: S. aureus; experiment: Initial antibacterial screen of in silico hits; type: cell-based, Staphylococcus aureus; settings: initial screening of in silico hits
[29] = ICR, mouse, plasma, iv, 50 mg/kg
[30] = female, ICR, mouse, plasma, po, 50 mg/kg

Chain of purified recombinant PBP2a (P07944 whole entry): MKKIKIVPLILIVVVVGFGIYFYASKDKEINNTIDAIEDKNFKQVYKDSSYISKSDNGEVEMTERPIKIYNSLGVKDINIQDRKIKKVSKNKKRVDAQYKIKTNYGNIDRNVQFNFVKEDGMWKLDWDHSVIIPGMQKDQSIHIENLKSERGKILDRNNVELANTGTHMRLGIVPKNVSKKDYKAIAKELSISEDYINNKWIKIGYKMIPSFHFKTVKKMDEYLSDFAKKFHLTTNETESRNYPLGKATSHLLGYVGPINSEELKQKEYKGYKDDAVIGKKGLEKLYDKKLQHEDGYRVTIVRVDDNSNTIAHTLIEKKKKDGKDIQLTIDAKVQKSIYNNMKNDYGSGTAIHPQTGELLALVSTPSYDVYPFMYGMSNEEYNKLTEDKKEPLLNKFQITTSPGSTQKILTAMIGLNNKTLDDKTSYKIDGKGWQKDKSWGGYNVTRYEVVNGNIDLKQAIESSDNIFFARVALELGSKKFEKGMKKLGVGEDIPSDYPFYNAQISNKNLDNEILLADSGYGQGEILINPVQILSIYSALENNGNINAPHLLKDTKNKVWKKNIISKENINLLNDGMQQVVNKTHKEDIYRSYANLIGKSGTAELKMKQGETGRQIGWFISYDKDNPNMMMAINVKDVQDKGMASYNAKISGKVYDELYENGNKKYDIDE

With Oc1ccc(-c2nc(-c3ccc(Oc4ccc(C(F)(F)F)cc4)cc3)no2)cc1 [Compound 3, 4-(3-(4-(4-(Trifluoromethyl)phenoxy)phenyl)-1,2,4-oxadiazol-5-yl)phenol] the MIC [1] was 32 µg/mL (≈ 80.3 µM), the IC50 [2] was 20.1 µM and the “inhibition of replication (DNA synthesis)” value [3] was “did not inhibit”. The MIC [4] was 2 µg/mL (≈ 5.02 µM), the inhibition of transcription [5] was “did not inhibit” and the MIC [6] was 2 µg/mL (≈ 5.02 µM). The MIC [7] was 2 µg/mL (≈ 5.02 µM), the MIC [8] was 2 µg/mL (≈ 5.02 µM) and the “effect on dacB mRNA band intensities” value [9] was “no effect”. For the same compound, the inhibition of translation [10] was “did not inhibit”, the MIC [11] was 2 µg/mL (≈ 5.02 µM) and the MIC [12] was 2 µg/mL (≈ 5.02 µM). The MIC [13] was 2 µg/mL (≈ 5.02 µM), the “inhibition of peptidoglycan synthesis” value [14] was “inhibited peptidoglycan synthesis” and the MIC [15] was 2 µg/mL (≈ 5.02 µM). For the same compound, the MIC [16] was greater than 32 µg/mL, the MIC [17] was 2 µg/mL (≈ 5.02 µM) and the hemolysis at 1 h, 64 μg/mL [18] was 3%. The “efficacy following po dosing (comparison)” value [19] was “superior efficacy”, the MIC [20] was 1 µg/mL (≈ 2.51 µM) and the MIC [21] was 2 µg/mL (≈ 5.02 µM). For the same compound, the “effect on β-galactosidase formation” value [22] was “no effect”, the MIC [23] was 2 µg/mL (≈ 5.02 µM) and the AUC(0-inf) [24, 29] was 44200 ng·h/mL. The Vd [24, 29] was 0.37 L/kg, the AUC(0-inf) [24, 30] was 43700 ng·h/mL and the Cmax [24, 30] was 2500 ng/mL. For the same compound, the Tmax [24, 30] was 2 h, the “higher systemic exposure relative to comparator compound” value ([24]; mice, 50 mg/kg iv, compound 3 vs compound 2, compound 4 vs compound 3) was 2 fold and the “volume of distribution (in words)” value ([24]; mice) was “moderate volume of distribution”. The MIC [25] was 2 µg/mL (≈ 5.02 µM) and the MIC [26] was 2 µg/mL (≈ 5.02 µM).

Compound Oc1ccc(-c2nc(-c3ccc(Oc4ccccc4)cc3)no2)cc1 [Compound 2, 4-(3-(4-Phenoxyphenyl)-1,2,4-oxadiazol-5-yl)phenol] has an MIC [1] of 32 µg/mL (≈ 96.9 µM), an IC50 [2] of 12.1 µM and an MIC [4] of 1 µg/mL (≈ 3.03 µM). The MIC [6] was 2 µg/mL (≈ 6.05 µM), the MIC [7] was 2 µg/mL (≈ 6.05 µM) and the MIC [8] was 2 µg/mL (≈ 6.05 µM). It also gave an MIC [11] of 2 µg/mL (≈ 6.05 µM), an MIC [12] of 2 µg/mL (≈ 6.05 µM) and an MIC [13] of 2 µg/mL (≈ 6.05 µM). For the same compound, the MIC [15] was 2 µg/mL (≈ 6.05 µM), the MIC [16] was 32 µg/mL (≈ 96.9 µM) and the MIC [17] was 2 µg/mL (≈ 6.05 µM). It also gave a hemolysis at 1 h, 64 μg/mL [18] of 3%, an MIC [20] of 1 µg/mL (≈ 3.03 µM) and an MIC [21] of 2 µg/mL (≈ 6.05 µM). It also gave an MIC [23] of 2 µg/mL (≈ 6.05 µM), an AUC(0-inf) [24, 29] of 23000 ng·h/mL and a Vd [24, 29] of 0.86 L/kg. The clearance [24, 29] was 36.2 mL/min/kg, the “volume of distribution (in words)” value ([24]; mice) was “large volume of distribution” and the MIC [25] was 2 µg/mL (≈ 6.05 µM). The MIC [26] was 2 µg/mL (≈ 6.05 µM).

In the case of Fc1ccc(-c2nc(-c3ccc(Oc4ccc(C(F)(F)F)cc4)cc3)no2)cc1 [Compound 1, 5-(4-Fluorophenyl)-3-(4-(4-(trifluoromethyl)phenoxy)phenyl)-1,2,4-oxadiazole], the “MIC (in words)” value [27] is reported as “poor but reproducible MIC” and the “MIC (in words)” value [28] is reported as “poor but reproducible MIC”.
